Test results from ChEMBL document CHEMBL1142648, “Enhancement in antimicrobial activity of 2-(phenyl)-3-(2-butyl-4-chloro-1H-imidazolyl)-5-butylate isoxazolidine” (2005).
Values after ≈ are worked out from the molar mass of the structure shown.

Columns and labels:
Staphylococcus aureus = experiment: Minimum inhibitory concentration against Staphylococcus aureus; assay type: functional
Summary of the method: (§1)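 Broth tube dilution in brain heart infusion broth, 5 mL final volume. Compounds were dissolved in DMSO, diluted 1:9 with water, then serially diluted in medium. Cells were added at a final 2 × 10^3 CFU/mL and incubated at 37 °C for 24 h. Turbidity was read at 640 nm. MIC is the lowest concentration with no growth, confirmed by spreading 10 µL of clear tubes on BHI agar.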

Escherichia coli = experiment: Minimum inhibitory concentration against Escherichia coli; assay type: functional; summary of the method: as §1
Aspergillus niger = experiment: Minimum inhibitory concentration against Aspergillus niger; assay type: functional
Summary of the method: (§2)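 Fungal MIC by tube dilution in potato dextrose broth, 5 mL final volume. Compounds were taken up in DMSO, diluted 1:9 with water, then serially diluted in medium. Spore suspension was added at a final 2 × 10^3 CFU/mL and incubated at 28 °C for 48 h. Absorbance was read at 640 nm. MIC is the lowest no-growth concentration, checked by subculturing 10 µL onto potato dextrose agar and examining under a microscope.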

Bacillus subtilis = experiment: Minimum inhibitory concentration against Bacillus subtilis; assay type: functional; summary of the method: as §1
Fusarium verticillioides = experiment: Minimum inhibitory concentration against Fusarium moniliforme; assay type: functional; summary of the method: as §2
Cephalosporium = experiment: Minimum inhibitory concentration against Cephalosporium acremonium; assay type: functional, Hapsidospora chrysogena; summary of the method: as §2
[1] = Staphylococcus aureus, read-out: MIC
[2] = Escherichia coli, read-out: MIC
[3] = Bacillus subtilis, read-out: MIC

CCCCOC(=O)[C@H]1C[C@@H](c2[nH]c(CCCC)nc2Cl)N(c2ccccc2)O1 (stereo in doubt; A)
MIC (Staphylococcus aureus; [1]): 7 µg/mL (≈ 17.2 µM) | MIC (Escherichia coli; [2]): 10 µg/mL (≈ 24.6 µM) | MIC (Aspergillus niger): 14 µg/mL (≈ 34.5 µM) | MIC (Bacillus subtilis; [3]): 7 µg/mL (≈ 17.2 µM) | MIC (Fusarium verticillioides): 13 µg/mL (≈ 32 µM) | MIC (Cephalosporium): 11 µg/mL (≈ 27.1 µM)

CCCCOC(=O)[C@H]1C[C@@H](c2[nH]c(CCCC)nc2Cl)N(c2ccccc2)O1 (stereo in doubt; B)
MIC (Staphylococcus aureus): 8 µg/mL (≈ 19.7 µM) | MIC (Escherichia coli): 11 µg/mL (≈ 27.1 µM) | MIC (Aspergillus niger): 36 µg/mL (≈ 88.7 µM) | MIC (Bacillus subtilis): 7 µg/mL (≈ 17.2 µM) | MIC (Fusarium verticillioides): 28 µg/mL (≈ 69 µM) | MIC (Cephalosporium): 33 µg/mL (≈ 81.3 µM)

CN[C@@H]1[C@H](O[C@H]2[C@H](O[C@H]3[C@H](O)[C@@H](O)[C@H](N=C(N)N)[C@@H](O)[C@@H]3N=C(N)N)O[C@@H](C)[C@]2(O)C=O)O[C@@H](CO)[C@H](O)[C@H]1O [STREPTOMYCIN]
MIC (Staphylococcus aureus; [1]): 3 µg/mL (≈ 5.16 µM) | MIC (Escherichia coli; [2]): 6 µg/mL (≈ 10.3 µM) | MIC (Bacillus subtilis; [3]): 3 µg/mL (≈ 5.16 µM)

NYSTATIN
MIC (Aspergillus niger): 12 µg/mL | MIC (Fusarium verticillioides): 14 µg/mL | MIC (Cephalosporium; Hapsidospora chrysogena): 11 µg/mL
